Compound activity from PubChem BioAssay.
OX1R antag-1 = blocks the human orexin 1 receptor | O43613 | CHO/OX1R cells, Fluo-8 calcium fluorescence, orexin A | inhibition, % at 5 µM | 0.43% of 330,000 active;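 active = inhibition above its plate's threshold, mean inhibition of all tested compounds on the plate plus 3 SD, cut at about 37% in these data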;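 note: 0% = orexin A challenge wells and 100% = SB-334867-A antagonist wells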
GalR3 antag = human GalR3 antagonism; O60755; HEK293 GalR3-CNG cAMP membrane potential fluorescence; galR3 body fused to GalR1 C-terminus; inhibition, % at 3 µM; 0.44% of 360,000 active;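 active = inhibition above the screen-wide average plus 3 SD, cut at about 13% in these data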;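 note: forskolin and galanin both at EC90 stimulate the cells; cAMP rise reported by CNG channel membrane potential dye signal; 0% = forskolin plus galanin with DMSO and 100% = forskolin alone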
OX1R antag-2 = OX1R (human) antagonism | O43613 | OX1R-expressing cells, FRET antagonist read-out | inhibition, % at 6.6 µM | 1.8% of 330,000 active | AID 485270; in the data active = inhibition mostly above about 38%, no sharp cut-off; inactive = mostly below about 40%;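 note: 0% = agonist challenge alone and 100% = reference antagonist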
CHO parental Ca = counter-screen for OX1R antagonists: effect in parental CHO cells. parental CHO-K1, ATP-induced calcium, Fluo-8 fluorescence. inhibition, % at 5.6 µM. 0.63% of 330,000 active;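 active = inhibition above that plate's mean sample inhibition plus 3 SD, cut at about 26% in these data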;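 note: 0% = ATP-challenged DMSO wells and 100% = DMSO wells without ATP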
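Test system: untransfected parental CHO cell line; also added: ATP stimulus; dosing: 5.6 µM, single dose; signal: calcium-sensitive Fluo-8 fluorescence; measure: percent inhibition of ATP-evoked calcium rise, normalized to controls; benchmarks: low control ATP plus DMSO, high control DMSO only; replication: one well per compound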
GPR7 antag = antagonists of human GPR7 (neuropeptides B/W receptor 1). GPR7-expressing cells, fluorescence antagonist assay. P48145. AID 1861. inhibition, % at 4.4 µM. 1.1% of 290,000 active; in the data active = inhibition above about 16%, passing the limit was not always enough;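 note: cells stimulated with the agonist NPW; 0% = agonist with vehicle and 100% = vehicle without agonist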
Target sequence (P48145 whole entry, looked up): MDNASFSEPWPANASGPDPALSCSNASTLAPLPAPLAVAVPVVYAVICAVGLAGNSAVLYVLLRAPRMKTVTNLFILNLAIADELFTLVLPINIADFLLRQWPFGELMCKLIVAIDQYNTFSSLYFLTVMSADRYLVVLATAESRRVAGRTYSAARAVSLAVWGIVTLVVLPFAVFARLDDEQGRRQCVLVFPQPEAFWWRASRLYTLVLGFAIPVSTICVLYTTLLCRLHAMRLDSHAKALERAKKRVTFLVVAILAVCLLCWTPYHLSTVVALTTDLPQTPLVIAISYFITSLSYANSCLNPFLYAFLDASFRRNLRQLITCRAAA
OX1R Fluo8 conf = confirmation of human orexin 1 receptor antagonists; shares compounds with OX1R antag-1; CHO/OX1R cells, orexin A calcium Fluo-8 fluorescence; inhibition, % at 5 µM; 38% of 1,100 active; AID 492963; in the data active = inhibition above about 29%;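 note: 0% = agonist challenge alone and 100% = reference antagonist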
CHO Ca counter = signal in parental CHO cells, OX1R antagonist counter-screen. shares compounds with OX1R antag-1. parental CHO-K1, ATP-induced calcium, Fluo-8 fluorescence. inhibition, % at 5.6 µM. 9.3% of 1,100 active. AID 492965;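 active = inhibition above a per-plate limit, the mean inhibition of that plate's test compounds plus 3 SD, cut at about 25% in these data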;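 note: 0% = ATP challenge with DMSO and 100% = DMSO without ATP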
OX1R HTRF conf = confirmation of human orexin 1 receptor antagonists, HTRF format; shares compounds with OX1R antag-2; OX1R-expressing cells, HTRF antagonist assay; inhibition, % at 6.6 µM; 49% of 1,800 active; in the data active = inhibition above about 55%;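 note: CHO cells expressing OX1R stimulated with orexin A at about EC80; 0% = agonist challenge alone and 100% = reference antagonist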
CHO-K1 HTRF = counter-screen for OX1R antagonists: effect in parental CHO-K1 cells; shares compounds with OX1R antag-2; HTRF counterscreen; AID 493232; inhibition, % at 6.6 µM; 48% of 1,800 active; in the data active = inhibition above about 17%;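 note: 0% = agonist challenge with vehicle and 100% = vehicle alone without agonist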
The depositor's hits bear a star; . = no result shown. This is a sample that favours compounds with a hit; in the whole collection about 3.1% have one here.

SMILES	OX1R antag-1	GalR3 antag	OX1R antag-2	CHO parental Ca	GPR7 antag	OX1R Fluo8 conf	CHO Ca counter	OX1R HTRF conf	CHO-K1 HTRF
O=C(Nc1nccs1)C1CCCN1S(=O)(=O)c1ccc(F)cc1 (centres undefined)	44*	2	75*	-20	2	8	-5	31	-5
COc1ccccc1C(=O)Nc1sc2c(c1C#N)CCC2	19	.	19	-9	17	.	.	.	.
COc1cccc(OC)c1C(=O)Nc1nc(-c2ccccc2)cs1	38*	-3	97*	-17	12	30*	-9	89*	5
Cc1onc(-c2c(F)cccc2Cl)c1C(=O)N(C)C1CCCCC1	-19	1	8	-10	-13	.	.	.	.
O=C(O)CN1C(=O)/C(=C/c2cccc(Cl)c2)Oc2ccccc21	32	-9	77*	-8	-9	13	-3	66*	11
CN1CCN(NC(=O)c2cc(-c3ccc(Cl)s3)nc3ccccc23)CC1	-16	-10	12	-3	1	.	.	.	.
COc1cc(/C=N/NC(=O)CCn2c3ccccc3c3ccccc32)ccc1O	75*	-7	54*	8	-5	37*	3	83*	-15
CC(/C=N/NC(=O)c1cc(-c2cccs2)[nH]n1)=C\c1ccccc1	45*	-5	88*	-15	-5	45*	-2	73*	11
CSc1cccc(NC(=O)C2CCCN(S(=O)(=O)c3ccc(F)cc3)C2)c1 (centres undefined)	53*	2	84*	-4	19*	55*	-1	79*	2
COc1cccc(CN(Cc2ccco2)S(=O)(=O)c2ccc(S(=O)(=O)NCc3ccccc3)cc2)c1OC	70*	-5	60*	-2	-10	40*	-4	84*	-13
O=C(Nc1cccc(Cl)c1)Nc1ccnc(-c2cccnc2)n1	41*	-1	67*	6	-9	28	1	69*	7
CCC1CN(S(=O)(=O)c2cc(-c3cc(C)no3)ccc2OC)c2cc(C)ccc2O1 (centres undefined)	63*	1	73*	-28	4	27	-9	86*	2
CC(C)n1c(=O)[nH][nH]c1=S	39*	-4	63*	11	-3	55*	4	79*	12
Cc1ccc(N=C2NC(=O)/C(=C/c3cccn3C)S2)cc1C	57*	-6	79*	-33	-5	62*	-16	87*	7
CCn1c(SCC(=O)Nc2sc3c(c2C#N)CCCC3)nnc1-c1ccco1	31	-6	94*	-22	-9	21	-15	78*	-1
C=C(C)C(COc1c2occc2cc2ccc(=O)oc12)OC(C)(C)C(O)COc1c2occc2cc2ccc(=O)oc12 (centres undefined)	61*	-1	84*	-24	.	39*	-5	88*	-1
CCOC(=O)c1ccc(N=C2SC(C(=O)Nc3ccc(C(=O)O)cc3)CC(=O)N2Cc2cccs2)cc1 (centres undefined)	35	5	27	25	-2	18	7	.	.
COc1ccc(C(=O)OCC(=O)c2ccc[nH]2)c(OC)c1	-4	-6	7	-16	.	.	.	.	.
Cc1c(C)c2ccc(OC(C)C(=O)NCc3ccccn3)cc2oc1=O (centres undefined)	-9	-6	11	-13	0	.	.	.	.
COc1ccc(/C=C/c2nc(-c3ccccc3O)n[nH]2)cc1OC	72*	-3	103*	-21	-2	67*	1	92*	14
O=S(=O)(Nc1c(O)ccc2ccccc12)c1ccc(F)cc1	-7	0	41	-39	.	.	.	.	.
CC(CC(=O)Nc1cccc(S(=O)(=O)N2CCCCC2)c1)c1ccccc1 (centres undefined)	35	-4	29*	-8	.	3	-13	49	3
Cc1c(C(=O)OCC(=O)NCCN2C(=O)CSC2=O)oc2c1ccc1ccccc12	22	-1	77*	-5	0	33*	-8	88*	11
